Laboratory results taken from ChEMBL document CHEMBL1126255, “Excitatory amino acid receptor ligands. Synthesis and biological activity of 3-isoxazolol amino acids structurally related to homoibotenic acid” (J Med Chem, 1992).

What was measured:
[1] = molecular target: T1, Glutamate receptor ionotropic, AMPA (Rattus norvegicus, UniProt P19490+P19491+P19492+P19493); assay: Concentration required for 50% inhibition of [3H]AMPA binding to AMPA receptor in rat cortical slice preparation
[2] = molecular target: Glutamate receptor ionotropic, kainate; assay: Concentration required for 50% inhibition of [3H]-kainic acid binding to ionotropic glutamate receptor ionotropic kainate in rat cortical slice preparation
[3] = molecular target: T1, Glutamate receptor ionotropic, AMPA; assay: Concentration required for 50% inhibition of [3H]Glu binding to AMPA receptor in rat cortical slice preparation in the presence of 2.5 mM CaCl2
[4] = molecular target: Glutamate NMDA receptor; assay: Concentration required for 50% inhibition of [3H]-CPP binding to N-methyl-D-aspartate glutamate receptor in rat cortical slice preparation
Procedure, shortened: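 Rat brain membranes prepared by the Ransom and Stec method. [3H]CPP binding run per an earlier protocol, but ended by filtration through GF/B filters presoaked in 0.1% polyethyleneimine instead of centrifugation. At least three independent experiments per value.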

[5] = molecular target: Glutamate NMDA receptor; assay: Concentration required for 50% inhibition of [3H]-MK-801 binding to N-methyl-D-aspartate glutamate receptor in rat cortical slice preparation
Procedure, shortened: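 Fully stimulated rat brain membranes prepared by the Ransom and Stec method. Otherwise per an earlier protocol. At least three independent experiments per value.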

IC50 [1]	IC50 [2]	IC50 [3]	IC50 [4]	IC50 [5]	Structure (SMILES)
> 100 µM	> 100 µM	0.02 µM	> 100 µM	> 100 µM	CCCCCCCCc1c(O)noc1CC(N)C(=O)O (configuration not stated)
2 µM	> 100 µM	0.18 µM	> 100 µM	> 100 µM	CCCCc1c(O)noc1CC(N)C(=O)O (configuration not stated)
2 µM	> 100 µM	0.14 µM	> 100 µM	> 100 µM	NC(Cc1onc(O)c1CCO)C(=O)O (configuration not stated)

Structure (SMILES)	IC50 [1]	IC50 [2]	IC50 [3]	IC50 [4]	IC50 [5]
Cc1c(O)noc1CC(N)C(=O)O (configuration not stated)	0.6 µM	> 100 µM	0.18 µM	> 100 µM	> 100 µM
CC(C)(C)c1onc(O)c1CC(N)C(=O)O (configuration not stated)	–	–	–	> 100 µM	> 100 µM
